The array DNA melting data of Ke et al. (doi:10.1101/2024.01.08.574731)

Legend:
[1] = melting temperature; fluorescence melt of hairpins on a sequencing array, two-state fit, raised by 9.35 °C to match UV melts; details: sodium 0.088 M
Procedure, shortened: (§1)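 On a sequenced MiSeq flow cell, library hairpins with annealed Cy3 and quencher oligos were imaged for Cy3 fluorescence in 2.5 °C steps up to 60 °C, in 50 mM Na-HEPES pH 8.0, 25 mM NaCl. Normalisation used pre-quench Cy3 and control constructs. Bootstrapped two-state fits gave melting temperature and folding enthalpy, combined by inverse variance across four replicates and with fitted temperatures raised by 9.35 °C to match UV melts.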

[2] = folding enthalpy; higher = less favourable; fluorescence melt of hairpins on a sequencing array, two-state fit; details: sodium 0.088 M
Procedure, shortened: as §1

Row | Sequence | Tm [1] | folding enthalpy [2]
1 | GATCTTAGGTAAGATC ((((((....)))))) | 42.6 °C | -30.1 kcal/mol
2 | GAAGACGAAAGTCACTTC ((((((....)))..))) | 35 °C | -17.5 kcal/mol
3 | GCCGGCGGAAACGCCGAC (.(((((....))))).) | 59.4 °C | -10.3 kcal/mol
4 | GCGAAAGAAATTTCGC ((((((....)))))) | 55 °C | -34 kcal/mol
5 | GCCAACCGAAAGGTGGC (((.(((....)))))) | 67.4 °C | -22.9 kcal/mol
6 | CGGCCGGAAACGGGGCCG ((((((....)))..))) | 59.1 °C | -39.4 kcal/mol
7 | GCTCAAACGAAAGTTAGC (((..(((....)))))) | 29.4 °C | -22.6 kcal/mol
8 | CGGTTACGGAAACGTCCG (((..(((....)))))) | 36.1 °C | -23.3 kcal/mol
9 | GATCACCGACGTGATC ((((((....)))))) | 54.5 °C | -32.5 kcal/mol
10 | GGCCGGCGAAAGCCCGCC (((.(((....))).))) | 59.7 °C | -29.9 kcal/mol
11 | GAGCGCGAAAGCGAGCTC ((((((....)))..))) | 58.3 °C | -20.9 kcal/mol
12 | GAAGGCGAAAGCCATTC ((((((....))).))) | 39.7 °C | -10.4 kcal/mol
13 | GATCAAGTAATTGATC ((((((....)))))) | 50 °C | -32.1 kcal/mol
14 | GACAGGGGAAACCCCGTC (((.(((....))).))) | 50.3 °C | -24.6 kcal/mol
15 | GCCTTCACGAAAGTGGGC (((..(((....)))))) | 46.6 °C | -18.6 kcal/mol
16 | GATTGCGAAAGCAAAATC ((((((....)))..))) | 35.3 °C | -13.1 kcal/mol
17 | GCGATCGAAAGATGGCGC ((((((....)))..))) | 53.2 °C | -34.8 kcal/mol
18 | GGGGTCGAAAGACCACCC ((((((....)))..))) | 54.7 °C | -12.7 kcal/mol
19 | GATCCGCTCACGGATC ((((((....)))))) | 63.3 °C | -41.3 kcal/mol
20 | GATCCAATATTGGATC ((((((....)))))) | 52.2 °C | -41.7 kcal/mol
21 | GATCCACTGATGGATC ((((((....)))))) | 50.4 °C | -38.5 kcal/mol
22 | GTTCACGAAAGTGATAAC ((((((....)))..))) | 35 °C | -10.8 kcal/mol
23 | GAACGTGGAAACACGTCC (.(((((....))))).) | 41.3 °C | -13.6 kcal/mol

Row | Sequence | Tm [1] | folding enthalpy [2]
24 | GCCAAGCGAAAGCATCGC ((.(.((....)).).)) | 31.2 °C | -6.8 kcal/mol
25 | GATCTATAGATAGATC ((((((....)))))) | 39.9 °C | -32.6 kcal/mol
26 | GATCGTGTAAACGATC ((((((....)))))) | 66.5 °C | -42.2 kcal/mol
27 | GCGCGGCGAAAGCTGTGC ((.(.((....)).).)) | 65.2 °C | -32.2 kcal/mol
28 | GGACAAGGAAACTCGTCC ((((.((....)).)))) | 39.2 °C | -29.2 kcal/mol
29 | GGGACACGAAAGTGACCC (((.(((....))).))) | 62.9 °C | -37.1 kcal/mol
30 | GCCACAGCGAAAGCTGGC (((..(((....)))))) | 51.9 °C | -12.5 kcal/mol
31 | GCGGTTTCGAAAGAACGC (((..(((....)))))) | 44.8 °C | -26.5 kcal/mol
32 | GATCATTTGAATGATC ((((((....)))))) | 48.2 °C | -35.4 kcal/mol
33 | GGAAGTCCGAAAGGATCC (((..(((....)))))) | 28.7 °C | -11.9 kcal/mol
34 | GATCTTCCCAAGATC ((((((...)))))) | 45.8 °C | -37.6 kcal/mol
35 | GCTCGAGGAAACTCGAAC (.(((((....))))).) | 40.9 °C | -18.1 kcal/mol
36 | CCAGTGAAAACTGG (((((....))))) | 50.8 °C | -19.8 kcal/mol
37 | GGTACGGGAAACTGTGCC ((.((.(....).)).)) | 43.1 °C | -31.2 kcal/mol
38 | GGAACACGAAAGTGGTCC (((.(((....))).))) | 60.7 °C | -31.7 kcal/mol
39 | GCTTATGGAAACGTAAGC (((((.(....).))))) | 45.1 °C | -44 kcal/mol
40 | GGCTTCGAAAGAACTGCC ((((((....)))..))) | 36.7 °C | -21.5 kcal/mol
41 | GCCGTCGCGAAAGCGGGC (((..(((....)))))) | 54.5 °C | -17.9 kcal/mol
42 | CGAGTCGGAAACGATTCG (((.(((....))).))) | 50.4 °C | -47.2 kcal/mol
43 | GAAGACGGAAACGTCTTC (((((((....))))))) | 64.5 °C | -41.5 kcal/mol
44 | GGCCATGCGAAAGCAGCC (((..(((....)))))) | 48.4 °C | -17.1 kcal/mol
45 | TACAGGAAACTGTA (((((....))))) | 37.7 °C | -14.5 kcal/mol
46 | GTGTGGGGAAACCCATAC ((.((((....)))).)) | 49.2 °C | -30.9 kcal/mol

Row | Sequence | Tm [1] | folding enthalpy [2]
47 | GATCACAGGCGTGATC ((((((....)))))) | 57.3 °C | -36 kcal/mol
48 | GGCGACGAAAGTCCAGCC ((((((....)))..))) | 51.1 °C | -27.1 kcal/mol
49 | GTTTGCGAAAGCAAAAAC ((((((....)))..))) | 40.3 °C | -10.9 kcal/mol
50 | CTACCGAAAGGTAG (((((....))))) | 57.9 °C | -23.2 kcal/mol
51 | GAAGCAGGAAACTGCTTC (((((((....))))))) | 62.2 °C | -39.9 kcal/mol
52 | AGCGAGAAATCGCT (((((....))))) | 53.7 °C | -20.7 kcal/mol
53 | GACTGCGAAAGCAGCGTC ((((((....)))..))) | 50.7 °C | -10.3 kcal/mol
54 | GAGTCCGAAAGGAAGCTC ((((((....)))..))) | 37.4 °C | -17.6 kcal/mol
55 | GCCGCCGGAAACGGCAGC ((.((((....)))).)) | 59.1 °C | -15.9 kcal/mol
56 | GCCTAGAAATAGGC (((((....))))) | 49.8 °C | -29.2 kcal/mol
57 | GCCGTGCGAAAGCACCGC ((.((((....)))).)) | 55.8 °C | -16 kcal/mol
58 | GGCACGACGAAAGTCGCC (((..(((....)))))) | 38.4 °C | -8.64 kcal/mol
59 | GTTAGGACGAAAGTCAAC (((..(((....)))))) | 28.8 °C | -10.7 kcal/mol
60 | GTAGCCGAAAGGCATTAC ((((((....)))..))) | 27 °C | -7.48 kcal/mol
61 | GGTTCTCGAAAGAGCACC (((.(((....))).))) | 45.9 °C | -31.1 kcal/mol
62 | GCCAGGCGAAAGCCTAGC ((.((((....)))).)) | 51.4 °C | -15.7 kcal/mol
63 | GTGTCCGAAAGGAGCCAC ((((((....)))..))) | 33.5 °C | -14.5 kcal/mol
64 | GCGAAGCGAAAGCGTTGC ((.(.((....)).).)) | 47.7 °C | -12.4 kcal/mol
65 | CGCGGAAGATCCGCG ((((((...)))))) | 69.1 °C | -26.5 kcal/mol
66 | GTAACTGGAAACGGTTAC (((((.(....).))))) | 44.1 °C | -32.6 kcal/mol
67 | GATCTACACTAGATC ((((((...)))))) | 41.7 °C | -20.8 kcal/mol
68 | GATCTTGTTCAAGATC ((((((....)))))) | 49.1 °C | -43.4 kcal/mol
69 | GATCTTTTATAAGATC ((((((....)))))) | 44.1 °C | -34.5 kcal/mol

Row | Sequence | Tm [1] | folding enthalpy [2]
70 | GCGAAGCGAAAGCTATGC ((..(((....)))..)) | 40.7 °C | -7.44 kcal/mol
71 | GATCCTGCGGAGGATC ((((((....)))))) | 50.3 °C | -37.1 kcal/mol
72 | GCAAGGCGAAAGCGTCGC ((.(.((....)).).)) | 40.7 °C | -15.4 kcal/mol
73 | GCCCGCGAAAGCGAGGGC ((((((....)))..))) | 68.7 °C | -28 kcal/mol
74 | GAATGAGGAAACTCACTC ((.((((....)))).)) | 26 °C | -11.2 kcal/mol
75 | GCTATTGGAAACAATAGC (((((((....))))))) | 56 °C | -47.7 kcal/mol
76 | GTGTGGAAACACAC (((((....))))) | 60.6 °C | -25.8 kcal/mol
77 | GATGCTGGAAACAGCGTC ((.((((....)))).)) | 54.5 °C | -39.7 kcal/mol
78 | GACTGCGCGAAAGCGGTC (((..(((....)))))) | 48 °C | -11.3 kcal/mol
79 | GGTATCGAAAGATAGACC ((((((....)))..))) | 30.6 °C | -17 kcal/mol
80 | GTATGCCGAAAGGCCTAC (((.(((....))).))) | 45.5 °C | -12.1 kcal/mol
81 | GGCCATACGAAAGTAGCC (((..(((....)))))) | 38.7 °C | -20.6 kcal/mol
82 | GAGGTAGGAAACTGCTTC ((.(.((....)).).)) | 26.7 °C | -15.6 kcal/mol
83 | GCGGATATCCGC ((((....)))) | 56.7 °C | -33.9 kcal/mol
84 | GGGAGGACGAAAGTCCCC (((..(((....)))))) | 53.1 °C | -11.6 kcal/mol
85 | GGTTTCGAAAGAACAACC ((((((....)))..))) | 30.4 °C | -13 kcal/mol
86 | GATCTTAGATAAGATC ((((((....)))))) | 41.8 °C | -42.7 kcal/mol
87 | GGATGCGAAAGCATCTCC ((((((....)))..))) | 52.6 °C | -9.29 kcal/mol
88 | GCCGCGCGAAAGCCTGGC (((..((....))..))) | 53.8 °C | -17.5 kcal/mol
89 | GTTAGTCGAAAGACAAAC (((.(((....))).))) | 41.2 °C | -21.9 kcal/mol
90 | CGTCCCGGAAACGGCACG (((.(((....))).))) | 39.9 °C | -23.7 kcal/mol
91 | GACGGCGAAAGCCGCGTC ((((((....)))..))) | 50.9 °C | -8.52 kcal/mol
92 | GATCGGGTGGCCGATC ((((((....)))))) | 57 °C | -40.4 kcal/mol
